In ChEMBL document CHEMBL1153311, “Inhibitory activity of prostaglandin E2 production by the synthetic 2'-hydroxychalcone analogues: Synthesis and SAR study” (Bioorg Med Chem Lett, 2009):

Legend:
RAW264.7 = assay: Cytotoxicity against mouse RAW264.7 cells assessed as cell viability at 10 uM by MTT assay; type: functional; settings: read-out: Activity
In short: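 RAW 264.7 mouse macrophage-like cells tested with or without LPS; viability read by MTT assay and reported as percent cell […]; values are the mean of three experiments.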

[1] = biological target: T1, Prostaglandin G/H synthase 2 (Mus musculus, UniProt Q05769); assay: Inhibition of COX2-mediated PGE2 production in LPS-stimulated mouse RAW264.7 cells by enzyme immunoassay
T1 sequence (Q05769 whole entry): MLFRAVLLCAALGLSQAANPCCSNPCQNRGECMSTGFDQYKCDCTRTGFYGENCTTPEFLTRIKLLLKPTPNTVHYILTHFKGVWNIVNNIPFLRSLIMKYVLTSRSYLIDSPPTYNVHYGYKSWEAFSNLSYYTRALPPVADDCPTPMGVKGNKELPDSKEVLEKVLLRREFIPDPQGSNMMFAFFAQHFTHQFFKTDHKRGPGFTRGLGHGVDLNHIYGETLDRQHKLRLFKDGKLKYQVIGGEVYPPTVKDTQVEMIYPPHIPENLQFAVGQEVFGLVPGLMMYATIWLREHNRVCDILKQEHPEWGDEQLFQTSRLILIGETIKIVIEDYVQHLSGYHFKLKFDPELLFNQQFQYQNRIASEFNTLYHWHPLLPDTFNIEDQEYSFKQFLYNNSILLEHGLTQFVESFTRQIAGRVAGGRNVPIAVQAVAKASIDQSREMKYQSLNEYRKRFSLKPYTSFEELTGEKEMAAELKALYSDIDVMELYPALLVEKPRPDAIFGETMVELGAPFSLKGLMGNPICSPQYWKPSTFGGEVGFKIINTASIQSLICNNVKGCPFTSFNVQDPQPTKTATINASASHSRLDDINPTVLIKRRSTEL

[2] = biological target: T2, Prostaglandin G/H synthase 2 (Homo sapiens, UniProt P35354); assay: Inhibition of COX2
T2 sequence (P35354 whole entry): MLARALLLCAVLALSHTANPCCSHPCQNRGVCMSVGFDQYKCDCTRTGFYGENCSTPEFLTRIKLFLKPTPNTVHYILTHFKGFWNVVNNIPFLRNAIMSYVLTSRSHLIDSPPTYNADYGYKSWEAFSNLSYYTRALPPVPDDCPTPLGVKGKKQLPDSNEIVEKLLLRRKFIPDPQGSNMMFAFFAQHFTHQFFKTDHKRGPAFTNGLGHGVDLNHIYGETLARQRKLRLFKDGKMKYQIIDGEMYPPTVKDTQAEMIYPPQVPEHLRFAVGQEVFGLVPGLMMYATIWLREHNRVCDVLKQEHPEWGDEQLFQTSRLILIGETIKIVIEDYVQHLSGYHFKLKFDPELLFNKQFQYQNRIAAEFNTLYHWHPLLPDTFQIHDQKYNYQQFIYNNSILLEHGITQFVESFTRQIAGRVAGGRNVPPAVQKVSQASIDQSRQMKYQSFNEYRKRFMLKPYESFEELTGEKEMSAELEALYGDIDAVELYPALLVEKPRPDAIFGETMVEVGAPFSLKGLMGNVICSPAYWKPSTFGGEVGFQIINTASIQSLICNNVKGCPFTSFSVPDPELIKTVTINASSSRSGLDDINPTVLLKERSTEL
In short: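 RAW 264.7 mouse macrophage cells were plated at 2 × 10⁵ cells/well and treated with LPS for 24 h to induce COX-2, then washed. Compounds in DMSO were added in fresh medium containing arachidonic acid for 2 h. PGE₂ released into the medium was measured by EIA, and inhibition was expressed as the mean of three experiments.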

SMILES	viability at 10 µM (RAW264.7)	IC50 [1]	IC50 [2]
COc1ccc(/C=C/C(=O)c2ccccc2O)c(OC)c1	107%	–	–
O=C(/C=C/c1ccc(Cl)cc1)c1ccccc1O	141%	–	–
COc1ccc(/C=C/C(=O)c2ccccc2O)cc1	115%	–	–
O=C(/C=C/c1ccc(OCc2ccccc2)cc1)c1ccccc1O	99%	4.1 µM	–
CSc1ccc(/C=C/C(=O)c2ccccc2O)cc1	85%	–	–
O=C(/C=C/c1ccc2c(c1)OCO2)c1ccccc1O	118%	–	–
COc1ccc(/C=C/C(=O)c2ccccc2O)cc1OCc1ccccc1	102%	–	–
Cc1ccc(/C=C/C(=O)c2ccccc2O)cc1	152%	–	–
O=C(/C=C/c1ccc(OCc2ccccc2)c(OCc2ccccc2)c1)c1ccccc1O	103%	4.6 µM	–
O=C(/C=C/c1ccc(-c2ccccc2)cc1)c1ccccc1O	135%	–	–
O=C(/C=C/c1cccc(Br)c1)c1ccccc1O	90%	–	–
O=C(/C=C/c1ccc(Cl)c(Cl)c1)c1ccccc1O	155%	–	–
O=C(/C=C/c1ccc(OC(F)(F)F)cc1)c1ccccc1O	87%	–	–
COc1ccc(/C=C/C(=O)c2ccccc2O)cc1Br	159%	–	–
COc1cccc(/C=C/C(=O)c2ccccc2O)c1OC	93%	3.8 µM	–
CC(=O)c1cc(C(C)=O)c2c(=O)cc(-c3ccccc3)oc2c1	–	–	2.7 µM
COc1cc(/C=C/C(=O)c2ccccc2O)cc(OC)c1OC	65%	6.2 µM	–
O=C(/C=C/c1ccc(Br)cc1)c1ccccc1O	162%	–	–
O=C(/C=C/c1ccccc1)c1ccccc1O [2'-HYDROXYCHALCONE]	119%	–	–
CS(=O)(=O)Nc1ccc([N+](=O)[O-])cc1OC1CCCCC1 [NS-398]	104%	–	–
COc1c(O)cc(O)c2c(=O)cc(-c3ccccc3)oc12 [WOGONIN]	111%	1.07 µM	–
